Measured values from ChEMBL document CHEMBL3244161, “Azabicycloalkanes as analgetics. 3. Structure-activity relationships of 1-phenyl-6-azabicyclo[3.2.1]octanes and absolute stereochemistry of (+)-1-(3-hydroxyphenyl)-6-methyl-6-azabicyclo[3.2.1]octane and its 7-endo-methyl derivative” (J Med Chem, 1977).
The source made the active and inactive calls. The rule behind the calls is not given here.

Assays:
Rhesus monkey [1] = test: Narcotic antagonist activity in morphine-dependent rhesus monkey assessed as mild to moderate abstinence at 3 to 12 mg/kg; format: functional, organism-based; conditions: Macaca mulatta
Summary of the method: (§1)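 Compound given to nonwithdrawn morphine-dependent monkeys; scored as precipitation of abstinence syndrome, with severity graded from mild to severe over the stated dose range.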

Mus musculus [2] = test: Analgesic activity in sc dosed mouse by hot-plate method; format: functional; conditions: Mus musculus, sc; read-out: ED50
Oryctolagus cuniculus [3] = test: Narcotic antagonist activity in iv dosed rabbit assessed as inhibition of morphine-induced respiratory depression; format: functional
Summary of the method: (§2)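 Rabbits given test compound iv; read-out is antagonism of morphine-induced respiratory depression; expressed as AD50 in mg/kg or as % antagonism at a fixed dose.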

Mus musculus [4] = test: Analgesic activity in sc dosed mouse assessed as time duration of activity by hot-plate method; format: functional
Rhesus monkey [5] = test: Suppression of abstinence syndrome in morphine-dependent rhesus monkey at 6 mg/kg; format: functional, organism-based; design: dose 6 mg/kg; conditions: Macaca mulatta
[6] = Acute toxicity in sc dosed mouse; format: organism-based; conditions: in vivo
Mus musculus [7] = test: Analgesic activity in sc dosed mouse assessed as inhibition of AcOH-induced writhing; format: functional; conditions: Mus musculus, sc; read-out: ED50
Oryctolagus cuniculus [8] = test: Narcotic antagonist activity in rabbit assessed as inhibition of morphine-induced respiratory depression at 5 mg/kg, iv; format: functional; summary of the method: as §2
Rhesus monkey [9] = test: Suppression of abstinence syndrome in morphine-dependent rhesus monkey at 1.5 mg/kg; format: functional, organism-based; design: dose 1.5 mg/kg; conditions: Macaca mulatta
Rhesus monkey [10] = test: Narcotic antagonist activity in morphine-dependent rhesus monkey assessed as moderate to severe abstinence at 1.5 to 12 mg/kg; format: functional, organism-based; conditions: Macaca mulatta; summary of the method: as §1
Mus musculus [11] = test: Analgesic activity in mouse by hot-plate method up to 100 mg/kg, sc; format: functional, organism-based; design: dose 100 mg/kg
Mus musculus [12] = test: Analgesic activity in mouse assessed as inhibition of AcOH-induced writhing up to 22.5 mg/kg, sc; format: functional, organism-based; design: dose 22.5 mg/kg
Rhesus monkey [13] = test: Narcotic antagonist activity in morphine-dependent rhesus monkey assessed as mild to severe abstinence at 2.5 to 20 mg/kg; format: functional, organism-based; conditions: Macaca mulatta; summary of the method: as §1
Rhesus monkey [14] = test: Suppression of abstinence syndrome in morphine-dependent rhesus monkey at 5 mg/kg; format: functional, organism-based; design: dose 5 mg/kg; conditions: Macaca mulatta
Rhesus monkey [15] = test: Suppression of abstinence syndrome in morphine-dependent rhesus monkey at 8 mg/kg; format: functional, organism-based; design: dose 8 mg/kg; conditions: Macaca mulatta
Rhesus monkey [16] = test: Narcotic antagonist activity in morphine-dependent rhesus monkey assessed as precipitation of abstinence up to 8 mg/kg; format: functional, organism-based; design: dose 8 mg/kg; conditions: Macaca mulatta; summary of the method: as §1
Rhesus monkey [17] = test: Narcotic antagonist activity in morphine-dependent rhesus monkey assessed as mild to severe abstinence at 2 mg/kg; format: functional, organism-based; design: dose 2 mg/kg; conditions: Macaca mulatta; summary of the method: as §1
Rhesus monkey [18] = test: Suppression of abstinence syndrome in morphine-dependent rhesus monkey up to 16 mg/kg; format: functional, organism-based; design: dose 16 mg/kg; conditions: Macaca mulatta
Rhesus monkey [19] = test: Suppression of abstinence syndrome in morphine-dependent rhesus monkey up to 8 mg/kg; format: functional, organism-based; design: dose 8 mg/kg; conditions: Macaca mulatta
Rhesus monkey [20] = test: Suppression of abstinence syndrome in morphine-dependent rhesus monkey up to 6 mg/kg; format: functional, organism-based; design: dose 6 mg/kg; conditions: Macaca mulatta
Oryctolagus cuniculus [21] = test: Narcotic antagonist activity in rabbit assessed as inhibition of morphine-induced respiratory depression up to 1 mg/kg, iv; format: functional, organism-based; design: dose 1 mg/kg; summary of the method: as §2
Rhesus monkey [22] = test: Narcotic antagonist activity in morphine-dependent rhesus monkey assessed as mild to severe abstinence at 2 to 8 mg/kg; format: functional, organism-based; conditions: Macaca mulatta; summary of the method: as §1
Rhesus monkey [23] = test: Suppression of abstinence syndrome in morphine-dependent rhesus monkey at 1 mg/kg; format: functional, organism-based; design: dose 1 mg/kg; conditions: Macaca mulatta
Rhesus monkey [24] = test: Narcotic antagonist activity in morphine-dependent rhesus monkey assessed as mild to severe abstinence at 1 to 8 mg/kg; format: functional, organism-based; conditions: Macaca mulatta; summary of the method: as §1

Question: Which Activity (Rhesus monkey [1]) does the source give for `CN1C[C@]2(c3cccc(O)c3)CCC[C@H]1C2` here?
Answer: Active

Question: What about the ED50 (Mus musculus [2]) of the same compound?
Answer: 3.6 mg/kg

Question: What about the AD50 (Oryctolagus cuniculus [3]) of the same compound?
Answer: 4.1 mg/kg

Question: What about the Time (Mus musculus [4]) of the same compound?
Answer: 140 min

Question: What about the Activity (Rhesus monkey [5]) of the same compound?
Answer: inactive

Question: And the LD50 [6]?
Answer: 90.7 mg/kg

Question: And the ED50 (Mus musculus [7])?
Answer: 3.7 mg/kg

Question: With `Br.C[C@H]1N(C)[C@H]2CCC[C@]1(c1cccc(O)c1)C2` as the compound, how does the inhibition in vivo at 5 mg/kg (Oryctolagus cuniculus [8]) read?
Answer: 42%

Question: What about the ED50 (Mus musculus [2]) of the same compound?
Answer: 2.9 mg/kg

Question: What about the Activity (Rhesus monkey [9]) of the same compound?
Answer: inactive

Question: And the Activity (Rhesus monkey [10])?
Answer: Active

Question: What about the Time (Mus musculus [4]) of the same compound?
Answer: 148.6 min

Question: And the LD50 [6]?
Answer: 123 mg/kg

Question: What about the ED50 (Mus musculus [7]) of the same compound?
Answer: 1.2 mg/kg

Question: Which results are given for `Br.C[C@@H]1N(C)[C@@H]2CCC[C@@]1(c1cccc(O)c1)C2`?
Answer: inhibition in vivo at 5 mg/kg (Oryctolagus cuniculus [8]): 48%; Activity (Mus musculus [11]): inactive; Activity (Mus musculus [12]): inactive; Activity (Rhesus monkey [13]): Active; LD50 [6]: 82.7 mg/kg; Activity (Rhesus monkey [14]): inactive

Question: With `CN1CC2(c3cccc(O)c3)CCCC1C2` (racemic) as the compound, how does the ED50 (Mus musculus [2]) read?
Answer: 14.3 mg/kg

Question: And the AD50 (Oryctolagus cuniculus [3])?
Answer: 3.1 mg/kg

Question: And the Time (Mus musculus [4])?
Answer: 137 min

Question: What about the Activity (Rhesus monkey [15]) of the same compound?
Answer: inactive

Question: And the LD50 [6]?
Answer: 133 mg/kg

Question: What about the Activity (Rhesus monkey [16]) of the same compound?
Answer: inactive

Question: And the ED50 (Mus musculus [7])?
Answer: 12.3 mg/kg

Question: What does the source list for `COc1cccc(C23CCCC(C2)N(CCCC(=O)c2ccc(F)cc2)C3)c1.Cl` (racemic)?
Answer: Activity (Rhesus monkey [17]): inactive; ED50 (Mus musculus [2]): 4.2 mg/kg; Activity (Rhesus monkey [18]): inactive; LD50 [6]: > 225 mg/kg; ED50 (Mus musculus [7]): 3 mg/kg

Question: With `CC1N(CC2CC2)C2CCCC1(c1cccc(O)c1)C2.Cl` (racemic) as the compound, how does the Activity (Rhesus monkey [19]) read?
Answer: inactive

Question: And the ED50 (Mus musculus [2])?
Answer: 5.8 mg/kg

Question: And the AD50 (Oryctolagus cuniculus [3])?
Answer: 0.1 mg/kg

Question: What about the LD50 [6] of the same compound?
Answer: 59.8 mg/kg

Question: And the ED50 (Mus musculus [7])?
Answer: 2.2 mg/kg

Question: Which results are given for `CC1N(CCc2ccccc2)C2CCCC1(c1cccc(O)c1)C2.Cl` (racemic)?
Answer: Activity (Rhesus monkey [20]): inactive; ED50 (Mus musculus [2]): 0.3 mg/kg; inhibition (Oryctolagus cuniculus [21]): inactive; LD50 [6]: 27.6 mg/kg; ED50 (Mus musculus [7]): 0.61 mg/kg

Question: Which Activity (Rhesus monkey [22]) does the source give for `CC1N(C)C2CCCC1(c1cccc(O)c1)C2` (racemic; 8) here?
Answer: Active

Question: What about the Activity (Rhesus monkey [23]) of the same compound?
Answer: inactive

Question: With `CC(=O)Oc1cccc(C23CCCC(C2)N(C)C3C)c1` (single isomer, unassigned; (+)) as the compound, how does the Activity (Rhesus monkey [23]) read?
Answer: inactive

Question: And the Activity (Rhesus monkey [24])?
Answer: Active
